11 compounds from ChEMBL document CHEMBL1149777, “Synthesis and anti-platelet activity of novel arylsulfonate--acylhydrazone derivatives, designed as antithrombotic candidates” (2008) can be followed below.

For test [1], the system named is Plasma. In words: Antiplatelet activity against citreated rabbit platelet-rich plasma assessed as collagen-induced platelet aggregation at 150 uM by turbidimetric method. The test is classed as functional, Oryctolagus cuniculus. The procedure, abridged: (§1)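 PRP stirred at 900 rpm, 37 °C, 1 min; compound 150 µM or DMSO vehicle (0.5% v/v) added 1 min before agonist: ADP 5 µM, collagen 5 µg/mL, thrombin 2 nM or arachidonic acid 100 µM. Aggregation read turbidimetrically (Born method).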

Test [2] has as its system Plasma. In words: Antiplatelet activity against citreated rabbit platelet-rich plasma assessed as thrombin-induced platelet aggregation at 150 uM by turbidimetric method. The class given is functional, Oryctolagus cuniculus. A digest of the protocol: as §1
Test [3] relates to Plasma. In words: Antiplatelet activity against citreated rabbit platelet-rich plasma assessed as inhibition of arachidonic acid-induced platelet aggregation at 150 uM by turbidimetric method. The test is classed as functional. As to conditions: Oryctolagus cuniculus. The procedure, abridged:
as §1

Test [4] concerns Plasma. Nature of the test: Antiplatelet activity against citreated rabbit platelet-rich plasma assessed as ADP-induced platelet aggregation at 150 uM by turbidimetric method. The test is classed as functional, Oryctolagus cuniculus. A digest of the protocol:
as §1

The test system of test [5] is Plasma. In words: Antiplatelet activity against citreated rabbit platelet-rich plasma assessed as inhibition of ADP-induced platelet aggregation at 150 uM by turbidimetric method. The test is classed as functional. As to conditions: Oryctolagus cuniculus. A digest of the protocol:
as §1

For test [6], the system named is Plasma. In words: Antiplatelet activity against citreated rabbit platelet-rich plasma assessed as inhibition of thrombin-induced platelet aggregation at 150 uM by turbidimetric method. As to conditions: Oryctolagus cuniculus. The test is classed as functional. The procedure, abridged: as §1
Test [7] deals with Plasma. Nature of the test: Antiplatelet activity against citreated rabbit platelet-rich plasma assessed as inhibition of collagen-induced platelet aggregation at 150 uM by turbidimetric method. As to conditions: Oryctolagus cuniculus. The class given is functional. The procedure, abridged:
as §1

For the next test, the system named is Mus musculus. In words: Antithrombotic activity against thrombin-induced pulmonary thromboembolism in mouse model assessed as survival at 100 umol/kg, po after 15 mins. The class given is functional. As to conditions: 0.25 h.

What is called inhibition is the relative decrease from the control value, in per cent. `Cc1cc2c(cc1S(=O)(=O)Oc1cccc(C(=O)N/N=C\c3ccc(/C(N)=N\O)cc3)c1)OCO2`: the results for the Activity in the test on Plasma [1], in the test on Plasma [2] and in the test with Plasma [4] were 0%, 11.3% and 58.7%, respectively. The inhibition at 150 µM was determined as 100% in the test on Plasma [3], 36% with Plasma [5], 81% in the test on Plasma [6] and 100% in the test on Plasma [7].

For the compound `Cc1cc2c(cc1S(=O)(=O)Oc1cccc(C(=O)N/N=C\c3ccc(N)cc3)c1)OCO2`, the Activity in the test with Plasma [1] is listed as 49.2%; in the test on Plasma [2] it was 58.2%; in the test on Plasma [4], 100%. Moreover, the inhibition at 150 µM in the test on Plasma [3] was 80%; in the test on Plasma [5] it was 0%; in the test with Plasma [6], 2.2%; in the test with Plasma [7], 37.5%.

Consider `Cc1cc2c(cc1S(=O)(=O)Oc1cccc(C(=O)N/N=C\c3ccncc3)c1)OCO2`, for which the survival at 100 µmol/kg with Mus musculus stood at 33.3%. The Activity in the test on Plasma [1] turned out to be 59%; in the test on Plasma [2], 16.4%; with Plasma [4] it was 100%. Also, the inhibition at 150 µM in the test on Plasma [3] was found to be 82%; in the test on Plasma [5], 0%; in the test with Plasma [6], 72.5%; in the test with Plasma [7], 25%.

For `Cc1cc2c(cc1S(=O)(=O)Oc1cccc(C(=O)N/N=C\c3ccc(C#N)cc3)c1)OCO2`, the Activity with Plasma [1] was determined as 0%; in the test on Plasma [2] it was 58.3%; in the test on Plasma [4], 54.9%. Besides, the inhibition at 150 µM in the test with Plasma [3] was 100%; with Plasma [5] it was 32%; in the test with Plasma [6], 2%; in the test with Plasma [7], 100%.

`CC(=O)Oc1ccccc1C(=O)O` [ASPIRIN]: the Activity was determined as 17.5% in the test with Plasma [1], 10.3% in the test with Plasma [2] and 74.8% with Plasma [4]. Moreover, the inhibition at 150 µM in the test on Plasma [3] was determined as 71.6%; in the test with Plasma [5] it was 7.9%; in the test with Plasma [6], 82.7%; in the test with Plasma [7], 77.7%.

In the case of `Cc1cc2c(cc1S(=O)(=O)Oc1ccc(C(=O)N/N=C\c3ccc(C(=O)O)cc3)cc1)OCO2`, the survival at 100 µmol/kg in the test with Mus musculus came to 80%. Further, the Activity in the test with Plasma [1] is on record as 59%; with Plasma [2] it was 0%; in the test on Plasma [4], 100%. Also, the inhibition at 150 µM in the test on Plasma [3] was found to be 90.8%; with Plasma [5], 0%; with Plasma [6], 100%; in the test on Plasma [7] it was 25%.

In the case of `Cc1cc2c(cc1S(=O)(=O)Oc1cccc(/C=N/NC(=O)c3ccncc3)c1)OCO2`, the Activity in the test with Plasma [1] is given as 0%; in the test on Plasma [2] it was 58.7%; in the test on Plasma [4] it was 63.3%. The inhibition at 150 µM in the test with Plasma [3] was 94.8%; in the test with Plasma [5], 22%; with Plasma [6], 1.3%; with Plasma [7] it was 100%.

Take `Cc1cc2c(cc1S(=O)(=O)Oc1ccccc1C(=O)N/N=C\c1ccc(C(=O)O)cc1)OCO2`: the survival at 100 µmol/kg with Mus musculus was determined as 80%. Also, the Activity was 100% in the test with Plasma [1], 11.9% with Plasma [2] and 100% with Plasma [4]. Also, the inhibition at 150 µM in the test with Plasma [3] is 0%; in the test with Plasma [5], 0%; in the test with Plasma [6] it was 80%; in the test with Plasma [7], 0%.

For `Cc1cc2c(cc1S(=O)(=O)Oc1cccc(C(=O)N/N=C\c3ccc(C(=O)O)cc3)c1)OCO2`, the survival at 100 µmol/kg with Mus musculus was found to be 53.3%. The Activity in the test on Plasma [1] is listed as 100%; with Plasma [2], 2.9%; in the test on Plasma [4], 100%. In addition, the inhibition at 150 µM came to 0% in the test with Plasma [3], 0% in the test with Plasma [5], 95% in the test with Plasma [6] and 0% in the test on Plasma [7].

For the compound `Cc1cc2c(cc1S(=O)(=O)Oc1cccc(C(=O)N/N=C\c3ccccc3)c1)OCO2`, the Activity was 45.6% with Plasma [1], 100% in the test with Plasma [2] and 100% in the test on Plasma [4]. The inhibition at 150 µM in the test on Plasma [3] is 97%; with Plasma [5] it was 0%; in the test with Plasma [6], 0%; in the test with Plasma [7] it was 42%.

Consider `Cc1cc2c(cc1S(=O)(=O)Oc1cccc(C(=O)N/N=C\c3ccc([N+](=O)[O-])cc3)c1)OCO2`, for which the Activity in the test on Plasma [1] worked out at 69.6%; in the test on Plasma [2] it was 57.7%; with Plasma [4], 100%. The inhibition at 150 µM in the test with Plasma [3] was 81.5%; with Plasma [5] it was 0%; with Plasma [6], 3%; with Plasma [7], 11.5%.
